Measurements taken from ChEMBL document CHEMBL1137478, “Optimization of triarylimidazoles for Tie2: influence of conformation on potency” (Bioorg Med Chem Lett, 2007).

Experiments:
Angiopoietin-1 receptor [1] = biological target: T1, Angiopoietin-1 receptor (Homo sapiens, UniProt Q02763); experiment: Inhibition of Tie2
[2] = biological target: RAC-alpha serine/threonine-protein kinase (Homo sapiens, UniProt P31749); experiment: Inhibition of AKT1
[3] = biological target: Macrophage colony-stimulating factor 1 receptor (Homo sapiens, UniProt P07333)
[4] = biological target: Platelet-derived growth factor receptor alpha (Homo sapiens, UniProt P16234); experiment: Inhibition of PDGFRalpha
Sequence of Platelet-derived growth factor receptor alpha (P16234 whole entry): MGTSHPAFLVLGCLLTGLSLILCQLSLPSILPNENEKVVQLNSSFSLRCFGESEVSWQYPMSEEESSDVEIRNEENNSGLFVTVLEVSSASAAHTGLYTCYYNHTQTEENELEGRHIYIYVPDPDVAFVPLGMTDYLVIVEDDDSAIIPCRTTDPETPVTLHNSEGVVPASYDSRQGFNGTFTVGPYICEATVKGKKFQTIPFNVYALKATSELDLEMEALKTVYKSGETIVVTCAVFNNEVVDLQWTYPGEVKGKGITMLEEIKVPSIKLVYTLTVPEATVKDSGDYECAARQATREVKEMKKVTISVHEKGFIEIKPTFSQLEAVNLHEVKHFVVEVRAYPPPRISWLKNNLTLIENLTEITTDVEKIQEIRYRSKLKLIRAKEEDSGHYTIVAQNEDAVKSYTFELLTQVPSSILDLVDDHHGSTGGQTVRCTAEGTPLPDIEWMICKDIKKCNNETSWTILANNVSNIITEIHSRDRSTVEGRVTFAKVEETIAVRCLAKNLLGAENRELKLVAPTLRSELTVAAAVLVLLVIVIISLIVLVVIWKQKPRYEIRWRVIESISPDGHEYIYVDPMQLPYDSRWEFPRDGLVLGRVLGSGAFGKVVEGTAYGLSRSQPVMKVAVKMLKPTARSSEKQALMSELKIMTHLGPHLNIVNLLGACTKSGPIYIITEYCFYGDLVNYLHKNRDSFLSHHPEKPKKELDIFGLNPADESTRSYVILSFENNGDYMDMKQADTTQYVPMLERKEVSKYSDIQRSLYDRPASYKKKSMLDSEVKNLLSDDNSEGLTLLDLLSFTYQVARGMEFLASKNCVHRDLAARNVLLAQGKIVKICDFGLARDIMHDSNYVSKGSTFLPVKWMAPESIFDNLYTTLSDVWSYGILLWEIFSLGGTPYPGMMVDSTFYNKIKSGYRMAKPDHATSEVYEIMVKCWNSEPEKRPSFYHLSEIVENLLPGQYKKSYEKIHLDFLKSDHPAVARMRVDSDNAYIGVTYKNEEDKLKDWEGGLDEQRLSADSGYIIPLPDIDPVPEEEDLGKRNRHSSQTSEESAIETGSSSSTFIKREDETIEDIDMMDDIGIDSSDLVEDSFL

[5] = biological target: Vascular endothelial growth factor receptor 2 (Homo sapiens, UniProt P35968); experiment: Inhibition of VEGFR2
Mus musculus [6] = experiment: Inhibition of bFGF-stimulated angiogenesis in Matrigel mouse model at 50 mg/kg, po after 6 days; assay type: functional; settings: 144 h
How it was run: (§1)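 Mice bear Matrigel plugs in which angiogenesis is driven by bFGF; compound given as two doses. Control groups are untreated bFGF mice and mice without bFGF. Animals are killed after 6 days, and the heme content of the Matrigel plug is measured as the angiogenesis read-out.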

[7] = biological target: Fibroblast growth factor receptor 1 (Homo sapiens, UniProt P11362); experiment: Inhibition of FGFR1
[8] = Inhibition of GSK3; set-up: species or system Homo sapiens
[9] = biological target: Mast/stem cell growth factor receptor Kit (Homo sapiens, UniProt P10721); experiment: Inhibition of KIT
Sequence of Mast/stem cell growth factor receptor Kit (P10721 whole entry): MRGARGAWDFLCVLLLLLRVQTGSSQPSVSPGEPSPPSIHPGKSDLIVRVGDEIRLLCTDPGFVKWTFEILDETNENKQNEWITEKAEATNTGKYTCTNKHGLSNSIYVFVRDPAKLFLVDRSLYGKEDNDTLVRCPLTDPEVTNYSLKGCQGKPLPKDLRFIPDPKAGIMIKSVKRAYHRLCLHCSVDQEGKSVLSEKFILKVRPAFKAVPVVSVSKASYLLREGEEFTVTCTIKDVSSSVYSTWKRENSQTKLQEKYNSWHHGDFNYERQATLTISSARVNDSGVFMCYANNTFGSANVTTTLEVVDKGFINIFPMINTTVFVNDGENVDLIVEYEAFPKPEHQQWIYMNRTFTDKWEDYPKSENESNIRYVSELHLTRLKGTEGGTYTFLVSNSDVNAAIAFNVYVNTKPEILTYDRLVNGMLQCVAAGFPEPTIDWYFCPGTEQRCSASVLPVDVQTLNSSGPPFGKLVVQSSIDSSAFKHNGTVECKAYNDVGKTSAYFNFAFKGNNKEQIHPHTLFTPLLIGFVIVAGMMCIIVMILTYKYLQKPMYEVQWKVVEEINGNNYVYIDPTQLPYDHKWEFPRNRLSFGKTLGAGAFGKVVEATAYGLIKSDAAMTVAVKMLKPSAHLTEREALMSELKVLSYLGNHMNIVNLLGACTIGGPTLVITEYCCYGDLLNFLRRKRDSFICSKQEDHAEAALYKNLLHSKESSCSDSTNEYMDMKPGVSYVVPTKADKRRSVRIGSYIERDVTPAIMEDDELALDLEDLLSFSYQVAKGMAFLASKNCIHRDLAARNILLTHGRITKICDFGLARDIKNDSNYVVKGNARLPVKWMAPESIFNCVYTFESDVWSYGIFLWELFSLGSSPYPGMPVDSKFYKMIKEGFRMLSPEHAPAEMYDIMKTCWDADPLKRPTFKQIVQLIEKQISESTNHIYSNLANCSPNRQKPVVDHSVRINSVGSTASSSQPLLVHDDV

TGF-beta receptor type-1 = biological target: T2, TGF-beta receptor type-1 (Homo sapiens, UniProt P36897)
T2 sequence (P36897 whole entry): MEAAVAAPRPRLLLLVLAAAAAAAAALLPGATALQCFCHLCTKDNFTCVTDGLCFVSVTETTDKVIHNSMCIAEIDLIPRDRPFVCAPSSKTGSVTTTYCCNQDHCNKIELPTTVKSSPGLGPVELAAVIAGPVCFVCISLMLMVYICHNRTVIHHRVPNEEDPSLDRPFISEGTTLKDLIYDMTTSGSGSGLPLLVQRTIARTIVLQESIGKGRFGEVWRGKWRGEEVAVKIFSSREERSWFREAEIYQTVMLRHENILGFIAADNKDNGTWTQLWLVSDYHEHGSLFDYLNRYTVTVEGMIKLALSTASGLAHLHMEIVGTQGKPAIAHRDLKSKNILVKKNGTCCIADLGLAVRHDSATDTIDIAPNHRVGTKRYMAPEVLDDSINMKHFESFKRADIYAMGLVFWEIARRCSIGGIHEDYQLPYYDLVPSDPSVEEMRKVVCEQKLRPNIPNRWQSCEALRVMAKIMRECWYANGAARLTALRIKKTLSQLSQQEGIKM

[10] = biological target: Tyrosine-protein kinase ABL1 (Homo sapiens, UniProt P00519); experiment: Inhibition of Abl kinase
MAP kinase p38 = MAP kinase p38 (Homo sapiens, UniProt O15264+Q15759+Q16539+P53778); experiment: Inhibition of mitogen-activated protein kinase p38; assay type: protein assay
Insulin receptor = Insulin receptor (Homo sapiens, UniProt P06213); experiment: Inhibition of INSR
Mus musculus [11] = experiment: Inhibition of bFGF-stimulated angiogenesis in Matrigel mouse model at 25 mg/kg, po after 6 days; assay type: functional; settings: 144 h; how it was run: as §1
[12] = biological target: Protein kinase C beta type (Homo sapiens, UniProt P05771); experiment: Inhibition of PKCbeta1
Sequence of Protein kinase C beta type (P05771 whole entry): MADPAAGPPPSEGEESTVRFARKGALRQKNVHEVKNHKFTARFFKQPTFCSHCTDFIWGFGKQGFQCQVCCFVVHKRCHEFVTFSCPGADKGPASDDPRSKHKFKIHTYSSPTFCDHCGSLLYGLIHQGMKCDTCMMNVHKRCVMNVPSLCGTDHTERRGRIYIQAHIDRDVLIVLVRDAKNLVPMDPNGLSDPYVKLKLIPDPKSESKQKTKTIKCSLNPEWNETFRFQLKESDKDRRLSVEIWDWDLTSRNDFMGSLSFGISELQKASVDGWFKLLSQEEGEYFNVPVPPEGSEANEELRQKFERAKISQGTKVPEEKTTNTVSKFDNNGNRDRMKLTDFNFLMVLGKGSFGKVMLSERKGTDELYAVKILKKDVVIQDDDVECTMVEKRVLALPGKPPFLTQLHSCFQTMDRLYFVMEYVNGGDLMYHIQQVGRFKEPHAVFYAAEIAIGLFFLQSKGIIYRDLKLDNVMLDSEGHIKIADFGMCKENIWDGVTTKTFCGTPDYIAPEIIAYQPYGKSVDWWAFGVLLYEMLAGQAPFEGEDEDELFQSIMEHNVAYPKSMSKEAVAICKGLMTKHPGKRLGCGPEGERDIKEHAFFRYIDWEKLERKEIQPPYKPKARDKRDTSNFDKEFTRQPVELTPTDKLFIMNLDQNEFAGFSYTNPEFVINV

[13] = biological target: Cyclin-dependent kinase 2 (Homo sapiens, UniProt P24941); experiment: Inhibition of CDK2
[14] = biological target: Platelet-derived growth factor receptor beta (Homo sapiens, UniProt P09619); experiment: Inhibition of PDGFRbeta
Sequence of Platelet-derived growth factor receptor beta (P09619 whole entry): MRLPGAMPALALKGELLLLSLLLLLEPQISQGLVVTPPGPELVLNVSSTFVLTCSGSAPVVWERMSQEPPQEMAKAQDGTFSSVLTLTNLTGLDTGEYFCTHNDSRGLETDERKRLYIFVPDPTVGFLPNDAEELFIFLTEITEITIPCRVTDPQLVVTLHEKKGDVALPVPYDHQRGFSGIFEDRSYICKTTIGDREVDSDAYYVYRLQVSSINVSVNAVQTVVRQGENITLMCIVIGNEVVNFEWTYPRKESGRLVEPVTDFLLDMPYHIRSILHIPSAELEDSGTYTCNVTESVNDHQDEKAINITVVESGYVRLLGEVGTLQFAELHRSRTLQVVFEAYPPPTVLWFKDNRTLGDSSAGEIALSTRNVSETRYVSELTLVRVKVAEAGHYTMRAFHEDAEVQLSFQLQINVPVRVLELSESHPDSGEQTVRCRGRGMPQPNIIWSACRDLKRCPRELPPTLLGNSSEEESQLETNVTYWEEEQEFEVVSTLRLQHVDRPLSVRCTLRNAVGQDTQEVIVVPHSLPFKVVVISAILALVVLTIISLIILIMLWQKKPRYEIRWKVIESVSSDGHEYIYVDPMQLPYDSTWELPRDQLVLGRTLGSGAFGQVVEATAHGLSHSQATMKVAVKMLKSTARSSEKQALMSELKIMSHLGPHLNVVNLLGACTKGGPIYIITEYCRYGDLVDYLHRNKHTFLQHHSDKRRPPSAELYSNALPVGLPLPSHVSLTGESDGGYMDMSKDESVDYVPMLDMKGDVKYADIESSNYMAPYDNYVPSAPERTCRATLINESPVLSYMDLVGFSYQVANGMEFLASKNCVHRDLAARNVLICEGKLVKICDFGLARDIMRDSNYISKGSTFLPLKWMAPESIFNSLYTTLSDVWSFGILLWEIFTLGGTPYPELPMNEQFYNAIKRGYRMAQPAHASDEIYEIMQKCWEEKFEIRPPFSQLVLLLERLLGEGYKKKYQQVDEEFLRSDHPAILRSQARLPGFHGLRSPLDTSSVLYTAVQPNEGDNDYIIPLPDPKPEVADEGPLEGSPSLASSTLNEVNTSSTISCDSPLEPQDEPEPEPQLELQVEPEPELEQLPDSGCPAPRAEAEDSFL

[15] = biological target: Hepatocyte growth factor receptor (Homo sapiens, UniProt P08581); experiment: Inhibition of MET
[16] = biological target: T3, Receptor-type tyrosine-protein kinase FLT3 (Homo sapiens, UniProt P36888); experiment: Inhibition of FLT3
T3 sequence (P36888 whole entry): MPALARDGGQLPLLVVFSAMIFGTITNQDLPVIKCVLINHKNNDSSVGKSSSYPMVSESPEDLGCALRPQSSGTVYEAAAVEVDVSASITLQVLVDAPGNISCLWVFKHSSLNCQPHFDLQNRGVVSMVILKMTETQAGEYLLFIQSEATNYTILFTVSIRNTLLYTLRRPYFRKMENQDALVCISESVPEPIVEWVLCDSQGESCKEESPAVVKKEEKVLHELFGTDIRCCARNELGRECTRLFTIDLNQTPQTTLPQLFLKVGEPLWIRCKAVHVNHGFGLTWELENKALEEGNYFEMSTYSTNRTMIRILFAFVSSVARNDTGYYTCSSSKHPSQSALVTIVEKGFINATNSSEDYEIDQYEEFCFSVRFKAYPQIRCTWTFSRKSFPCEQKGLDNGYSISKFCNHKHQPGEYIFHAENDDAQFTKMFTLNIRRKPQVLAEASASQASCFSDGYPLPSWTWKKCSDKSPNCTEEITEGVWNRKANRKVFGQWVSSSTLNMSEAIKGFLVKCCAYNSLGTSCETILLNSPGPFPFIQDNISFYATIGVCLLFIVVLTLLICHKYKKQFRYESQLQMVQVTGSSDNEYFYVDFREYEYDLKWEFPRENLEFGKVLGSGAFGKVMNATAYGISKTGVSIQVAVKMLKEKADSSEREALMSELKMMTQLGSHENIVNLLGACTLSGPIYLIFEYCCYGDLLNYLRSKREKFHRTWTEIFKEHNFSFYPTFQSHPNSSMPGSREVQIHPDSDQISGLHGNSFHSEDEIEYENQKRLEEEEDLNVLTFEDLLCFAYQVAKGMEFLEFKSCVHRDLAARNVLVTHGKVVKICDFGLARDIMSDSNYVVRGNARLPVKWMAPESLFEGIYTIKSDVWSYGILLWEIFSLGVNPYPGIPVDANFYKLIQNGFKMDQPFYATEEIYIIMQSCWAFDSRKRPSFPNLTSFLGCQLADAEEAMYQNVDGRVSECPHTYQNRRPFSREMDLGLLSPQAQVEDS

[17] = biological target: Insulin-like growth factor 1 receptor (Homo sapiens, UniProt P08069); experiment: Inhibition of IGFR1
Angiopoietin-1 receptor [18] = biological target: T1, Angiopoietin-1 receptor; experiment: Inhibition of Tie2 at 10 uM

T1 sequence (Q02763 whole entry): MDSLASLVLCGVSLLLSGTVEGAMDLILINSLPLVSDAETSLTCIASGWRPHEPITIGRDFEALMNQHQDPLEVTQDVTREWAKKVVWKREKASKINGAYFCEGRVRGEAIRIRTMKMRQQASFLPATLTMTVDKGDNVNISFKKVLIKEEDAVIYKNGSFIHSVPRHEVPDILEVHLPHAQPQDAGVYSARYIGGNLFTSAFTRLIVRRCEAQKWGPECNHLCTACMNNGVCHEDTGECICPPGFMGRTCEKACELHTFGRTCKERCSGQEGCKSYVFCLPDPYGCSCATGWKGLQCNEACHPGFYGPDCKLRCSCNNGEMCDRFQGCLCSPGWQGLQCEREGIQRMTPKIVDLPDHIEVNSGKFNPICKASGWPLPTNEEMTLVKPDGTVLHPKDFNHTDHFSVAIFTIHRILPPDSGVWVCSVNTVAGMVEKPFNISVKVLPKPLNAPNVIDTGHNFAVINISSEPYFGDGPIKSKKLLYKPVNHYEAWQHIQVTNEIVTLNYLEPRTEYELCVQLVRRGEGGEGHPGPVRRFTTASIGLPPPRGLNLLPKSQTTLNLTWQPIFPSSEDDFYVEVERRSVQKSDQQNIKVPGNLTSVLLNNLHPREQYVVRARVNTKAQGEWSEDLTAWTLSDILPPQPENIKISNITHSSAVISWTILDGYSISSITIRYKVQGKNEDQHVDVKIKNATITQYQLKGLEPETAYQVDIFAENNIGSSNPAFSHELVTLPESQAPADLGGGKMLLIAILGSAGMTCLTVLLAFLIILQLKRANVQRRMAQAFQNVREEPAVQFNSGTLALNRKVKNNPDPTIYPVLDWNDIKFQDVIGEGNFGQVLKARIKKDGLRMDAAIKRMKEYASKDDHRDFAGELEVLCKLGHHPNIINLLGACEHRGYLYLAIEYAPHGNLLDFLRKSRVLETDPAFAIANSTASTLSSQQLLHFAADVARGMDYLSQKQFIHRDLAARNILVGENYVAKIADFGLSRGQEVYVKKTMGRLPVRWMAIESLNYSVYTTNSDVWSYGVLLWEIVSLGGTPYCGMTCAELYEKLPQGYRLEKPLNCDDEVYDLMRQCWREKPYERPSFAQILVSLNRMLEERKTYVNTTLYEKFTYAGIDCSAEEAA

| Compound | IC50 (Angiopoietin-1 receptor [1]) [nM] | also measured |
| --- | --- | --- |
| COc1ccc2cc(-c3c(-c4ccncc4)nc(-c4ccc([S+](C)[O-])cc4C)n3C)ccc2c1 (stereo not given) | 12 | IC50 [2]: > 30000 nM; IC50 [3]: 550 nM; IC50 [4]: > 30000 nM; IC50 [5]: 1500 nM; inhibition in vivo at 50 mg/kg (Mus musculus [6]): 80%; IC50 [7]: 9700 nM; IC50 [8]: > 30000 nM; IC50 [9]: > 30000 nM; IC50 (TGF-beta receptor type-1): 296 nM; IC50 [10]: > 30000 nM; IC50 (MAP kinase p38): 4100 nM; IC50 (Insulin receptor): > 30000 nM; inhibition in vivo at 25 mg/kg (Mus musculus [11]): 35%; IC50 [12]: > 30000 nM; IC50 [13]: > 30000 nM; IC50 [14]: > 30000 nM; IC50 [15]: > 30000 nM; IC50 [16]: > 30000 nM; IC50 [17]: > 30000 nM |
| COc1ccc2cc(-c3nc(-c4ccccc4Cl)[nH]c3-c3ccncc3)ccc2c1 | 157 |  |
| COc1ccc2cc(-c3nc(-c4ccccc4C(F)(F)F)[nH]c3-c3ccncc3)ccc2c1 | 260 |  |
| COc1ccc2cc(-c3nc(-c4ccccc4)[nH]c3-c3ccncc3)ccc2c1 |  | inhibition (Angiopoietin-1 receptor [18]): 60% |
| COc1ccc2cc(-c3[nH]c(-c4c(Cl)cccc4Cl)nc3-c3ccncc3)ccc2c1 | 78 |  |
| COc1ccc2cc(-c3[nH]c(-c4ccc(SC)cc4Cl)nc3-c3ccncc3)ccc2c1 | 1500 |  |
| COc1ccc2cc(-c3nc(-c4ccccc4F)[nH]c3-c3ccncc3)ccc2c1 | 1600 |  |
| COc1ccc2cc(-c3[nH]c(-c4ccccc4Br)nc3-c3ccncc3)ccc2c1 | 82 |  |
| CCc1ccccc1-c1nc(-c2ccc3cc(OC)ccc3c2)c(-c2ccncc2)[nH]1 | 346 |  |
| COc1ccc2cc(-c3c(-c4ccncc4)nc(-c4ccc(SC)cc4C)n3C)ccc2c1 | 335 |  |
| COc1ccc2cc(-c3[nH]c(-c4ccc([S+](C)[O-])cc4Cl)nc3-c3ccncc3)ccc2c1 (stereo not given) | 51 |  |
| COc1ccc2cc(-c3nc(-c4ccccc4C(C)C)[nH]c3-c3ccncc3)ccc2c1 | 836 |  |

Now from value to compound, other results behind:

| IC50 (Angiopoietin-1 receptor [1]) [nM] | Compound | also measured |
| --- | --- | --- |
| 40 | COc1ccc2cc(-c3[nH]c(-c4ccc(S(C)(=O)=O)cc4C)nc3-c3ccncc3)ccc2c1 |  |
| 22 | COc1ccc2cc(-c3nc(-c4ccc([S@@+](C)[O-])cc4C)[nH]c3-c3ccncc3)ccc2c1 |  |
| 250 | COc1ccc2cc(-c3nc(-c4ccc(S(C)(=O)=O)cc4)[nH]c3-c3ccncc3)ccc2c1 |  |
| 114 | COc1ccc2cc(-c3c(-c4ccncc4)nc(-c4ccc(S(C)(=O)=O)cc4C)n3C)ccc2c1 |  |
| 387 | COc1ccc2cc(-c3[nH]c(-c4ccccc4C)nc3-c3ccncc3)ccc2c1 |  |
| 1300 | COc1ccc2cc(-c3[nH]c(-c4ccc(SC)cc4C)nc3-c3ccncc3)ccc2c1 |  |
| 59 | COc1ccc2cc(-c3[nH]c(-c4ccc(S(C)(=O)=O)cc4Cl)nc3-c3ccncc3)ccc2c1 |  |
| 36 | COc1ccc2cc(-c3nc(-c4ccc([S+](C)[O-])cc4C)[nH]c3-c3ccncc3)ccc2c1 (stereo not given) |  |
| 95 | COc1ccc2cc(-c3nc(-c4ccc([S@+](C)[O-])cc4C)[nH]c3-c3ccncc3)ccc2c1 |  |
